Assay results as given in ChEMBL document CHEMBL4393676, “Design, Synthesis, and Preclinical Characterization of Selective Factor D Inhibitors Targeting the Alternative Complement Pathway” (J Med Chem, 2019).
Values after ≈ are worked out from the molar mass of the structure shown.

How the values were obtained:
[1] = Oral bioavailability in Beagle dog at 10 mg/kg administered via gavage by HPLC-MS/MS analysis; format: ADME, organism-based, Canis lupus familiaris; conditions: in vivo
Outline: (§1)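 Beagle dogs, n=3 per route: IV 1 mg/kg in 2% 1N HCl, 20% PEG 300, 50% of 20% solutol in PBS; PO gavage 10 mg/kg as solution in 20% PEG 300, 10% solutol HS15, 70% citrate buffer pH 3. Blood at 5 min (IV), 15 min, 0.5, 1, 2, 4, 7, 24 h; HPLC-MS/MS (ESI positive); non-compartmental analysis; mean ± SD.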

Mus musculus [2] = test: Suppression of intravitreal injection-activated alternative complementation pathway in human FD knock-in C57BL/6 mouse model of local ocular injury assessed as reduction in ocular Ba level treated via oral gavage 2 hrs prior to intravitreal injection and measured after 4 hrs by Western blot analysis; format: functional, organism-based
Outline: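 Human FD knock-in mice dosed by oral gavage (3 or 10 mg/kg) at time 0; 2 h later anesthetized and injected intravitreally with 1 µL sterile PBS. Eyes taken 4 h after injection; lysates analysed for Ba by Western blot, relative to vehicle, mean ± SEM.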

[3] = Volume of distribution at steady state in Beagle dog at 1 mg/kg, iv or 10 mg/kg, po administered via gavage by HPLC-MS/MS analysis; format: ADME, organism-based, Canis lupus familiaris; conditions: in vivo, read-out: Vdss; outline: as §1
[4] = AUC (0 to 7 hrs) in C57BL/6 mouse at 1 mg/kg, iv by HPLC-MS/MS analysis; format: ADME, organism-based; design: dose 1 mg/kg, time < 7 hr, route intravenous; conditions: in vivo; for AUC(0-t) at 7 h: C57BL/6, mouse
[5] = Half life in Beagle dog at 1 mg/kg, iv or 10 mg/kg, po administered via gavage by HPLC-MS/MS analysis; format: ADME, organism-based, Canis lupus familiaris; conditions: in vivo; outline: as §1
[6] = Drug level in Brown Norway rat posterior eye cup at 10 mg/kg, po administered via gavage measured at 24 hrs post dose by HPLC-MS/MS analysis; format: ADME, organism-based; conditions: read-out: Drug uptake
Outline: (§2)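 Three-month-old Brown Norway rats given single 10 mg/kg oral gavage, suspension in 0.5% HPMC/0.1% Tween 80. Plasma and both eyes' retina and posterior eye cup (RPE/choroid plus posterior sclera) taken from 2 rats per time at 0.25, 0.5, 1, 3, 6, 24 h; tissues homogenized in PBS with 10% acetonitrile, supernatants by HPLC-MS/MS. AUC dose normalized.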

[7] = Volume of distribution at steady state in C57BL/6 mouse at 1 mg/kg, iv or 10 mg/kg, po administered via gavage by HPLC-MS/MS analysis; format: ADME, organism-based; conditions: in vivo, read-out: Vdss
[8] = Elimination half life in C57BL/6 mouse at 1 mg/kg, iv by HPLC-MS/MS analysis; format: ADME, organism-based; conditions: in vivo, read-out: beta t1/2 (converted)
[9] = Oral bioavailability in C57BL/6 mouse 10 mg/kg by HPLC-MS/MS analysis; format: ADME, organism-based; conditions: in vivo; for bioavailability: C57BL/6, mouse
[10] = Clearance in C57BL/6 mouse at 1 mg/kg, iv or 10 mg/kg, po administered via gavage by HPLC-MS/MS analysis; format: ADME, organism-based; conditions: in vivo
[11] = Drug level in Brown Norway rat retina at 10 mg/kg, po administered via gavage measured at 24 hrs post dose by HPLC-MS/MS analysis; format: ADME, organism-based; conditions: in vivo, BLD = below limit of detection; outline: as §2
[12] = Dose normalized AUC in Brown Norway rat plasma at 10 mg/kg, po administered via gavage by HPLC-MS/MS analysis; format: ADME, organism-based; conditions: in vivo; outline: as §2
[13] = Tmax in Beagle dog at 10 mg/kg, po administered via gavage by HPLC-MS/MS analysis; format: ADME, organism-based, Canis lupus familiaris; conditions: in vivo; outline: as §1
[14] = Time at which posterior eye cup concentration stays above in vitro IC50 for inhibition of FD-mediated alternative complementation pathway in 50% human whole blood in Brown Norway rat at 10 mg/kg, po; format: organism-based; conditions: in vivo; outline: as §2
[15] = AUClast in Beagle dog at 10 mg/kg, po administered via gavage by HPLC-MS/MS analysis; format: ADME, organism-based, Canis lupus familiaris; design: dose 10 mg/kg, time 0 - last, route oral; conditions: in vivo; outline: as §1
[16] = Dose normalized AUC in Brown Norway rat retina at 10 mg/kg, po administered via gavage by HPLC-MS/MS analysis; format: ADME, organism-based; conditions: in vivo; outline: as §2
[17] = Cmax in C57BL/6 mouse at 10 mg/kg, po administered via gavage by HPLC-MS/MS analysis; format: ADME, organism-based; design: dose 10 mg/kg, route oral; conditions: in vivo
[18] = Dose normalized AUC in Brown Norway rat posterior eye cup at 10 mg/kg, po administered via gavage by HPLC-MS/MS analysis; format: ADME, organism-based; conditions: in vivo; outline: as §2
[19] = Plasma concentration in Brown Norway rat at 10 mg/kg, po administered via gavage measured at 24 hrs post dose by HPLC-MS/MS analysis; format: ADME, organism-based; outline: as §2
[20] = Clearance in Beagle dog at 1 mg/kg, iv or 10 mg/kg, po administered via gavage by HPLC-MS/MS analysis; format: ADME, organism-based, Canis lupus familiaris; conditions: in vivo; outline: as §1
Mus musculus [21] = test: Suppression of LPS-induced alternative complementation pathway in human FD knock-in C57BL/6 mouse assessed as reduction in plasma Ba level treated via oral gavage […] prior to LPS stimulation and measured up to 24 hrs post-dose; format: functional, organism-based
[22] = AUC (0 to 7 hrs) in C57BL/6 mouse at 10 mg/kg, po administered via gavage by HPLC-MS/MS analysis; format: ADME, organism-based; design: time < 7 hr, dose 10 mg/kg, route oral; conditions: in vivo; for AUC(0-t) at 7 h: C57BL/6, mouse
[23] = Cmax in Beagle dog at 10 mg/kg, po administered via gavage by HPLC-MS/MS analysis; format: ADME, organism-based, Canis lupus familiaris; design: dose 10 mg/kg, route oral; conditions: in vivo; outline: as §1
[24] = Solubility of the compound at pH 6.8; format: physicochemical; conditions: buffer
Coagulation factor XI = Coagulation factor XI (Homo sapiens, UniProt P03951); test: Inhibition of F11a (unknown origin)
Tryptase beta-2 = Tryptase beta-2 (Homo sapiens, UniProt P20231); test: Inhibition of tryptase-beta2 (unknown origin)

Structure (SMILES) | AUC(0-t) at 7 h [4] [µM·h] | Vd [7] [L/kg] | half-life [8] [h] | bioavailability [9] [%] | clearance [10] [mL/min/kg] | Cmax [17] [µM] | AUC(0-t) at 7 h [22] [µM·h] | also measured
N[C@H](CO)c1cccc(-c2cc(Br)cc(COc3ccccc3CC(=O)O)c2)c1 |  | 0.1 | 2.5 |  | 0.7 | 26 |  | AUC ([4]; mouse, 7 h): 48.7 µM·h; F ([9]; mouse): 25%; AUC ([22]; mouse, 7 h): 11.6 µM·h
NCc1cccc(-c2cccc(C(=O)Nc3ccccc3CC(=O)O)c2)c1 |  |  |  | 10 | 22 |  |  | solubility [24]: 220 µM (≈ 79.3 µg/mL); IC50 (Coagulation factor XI): 2800 nM; IC50 (Tryptase beta-2): 2300 nM
N[C@H](CCO)c1cccc(-c2cccc(COc3ccccc3CC(=O)O)c2)c1 | 4.97 | 0.3 | 1.3 | 39 | 8.7 | 10.7 | 19.5 | 

More lines, main results first:

AUC(0-t) at 7 h [4] [µM·h] | Vd [7] [L/kg] | half-life [8] [h] | bioavailability [9] [%] | clearance [10] [mL/min/kg] | Cmax [17] [µM] | AUC(0-t) at 7 h [22] [µM·h] | Structure (SMILES) | also measured
16.1 | 0.3 | 1.6 | 83 | 2.6 | 31 | 125 | N[C@H](CO)c1cccc(-c2cccc(COc3ccccc3CC(=O)O)c2)c1 | bioavailability [1]: 70%; Activity (Mus musculus [2]): Dose-dependent effect; Vd [3]: 0.8 L/kg; half-life [5]: 3.8 h; concentration at 24 h [6]: 0.29 µM; Drug uptake [11]: Bld; AUC/dose [12]: 2300 nM·h; Tmax [13]: 0.8 h; Time [14]: > 24 h; AUC(0-t) [15]: 85 µM·h; AUC/dose [16]: 8 nM·h; AUC/dose [18]: 1160 nM·h; concentration at 24 h [19]: 0.034 µM; clearance [20]: 3.8 mL/min/kg; Activity (Mus musculus [21]): Dose-dependent effect; Cmax [23]: 16.5 µM
 |  |  | 100 | 14 |  |  | NCc1cccc(-c2cccc(COc3ccccc3CC(=O)O)c2)c1 | 
